MrgX1 allo act: positive allosteric modulators of MrgX1, primary screen, HEK293 cells, Fluo-4 calcium flux. AID 588675, 2011. 0.63% of 310,000 active. Mas-related G-protein coupled receptor member X1 (Homo sapiens), Q96LB2. FDSS; active compounds read high. B-score at 10 µM;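 active = plate-corrected calcium response at least 3 library SD above typical, normal starting fluorescence, not activating the receptor alone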;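 also: compound read alongside a low EC10 to EC30 dose of BAM8-22 agonist; peak minus trough fluorescence over baseline measured at the second addition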
Target sequence (Q96LB2 whole entry, looked up): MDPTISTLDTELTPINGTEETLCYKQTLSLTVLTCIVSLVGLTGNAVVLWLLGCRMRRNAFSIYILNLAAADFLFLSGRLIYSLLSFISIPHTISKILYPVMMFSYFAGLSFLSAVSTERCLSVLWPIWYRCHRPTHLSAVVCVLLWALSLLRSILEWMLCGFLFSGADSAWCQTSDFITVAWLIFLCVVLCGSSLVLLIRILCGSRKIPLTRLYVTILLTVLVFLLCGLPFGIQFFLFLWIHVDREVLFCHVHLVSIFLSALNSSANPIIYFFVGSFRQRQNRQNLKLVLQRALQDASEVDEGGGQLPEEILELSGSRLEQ
MrgX1 antag: antagonists of human MrgX1 receptor, primary screen, HEK293 cells, Fluo-4 calcium flux; Mas-related G-protein coupled receptor member X1 (Homo sapiens), Q96LB2; BAM8-22 antagonism; active compounds read low; B-score at 10 µM; 1.3% of 310,000 active;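 active = calcium-response B-score plate-corrected more than 3 library SD below zero, starting fluorescence within 5 deviations, no agonist response on first addition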;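 also: peak minus trough fluorescence over baseline after final BAM8-22 challenge near maximal dose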
RGS4 inh: RGS4 inhibitors, primary screen, cell-based, HEK293 M3R inducible RGS4, calcium flux | Regulator of G-protein signaling 4 (Homo sapiens), P49798 | Fluo-4 calcium flux; active compounds read high; triggered by carbachol at its EC20 | B-score at 10 µM | 0.45% of 310,000 active;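 active = B-score, a plate-corrected calcium signal, over three deviations above library mean, with baseline fluorescence within five deviations of library mean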;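 also: RGS4 expression induced by doxycycline in cells with stable M3 receptor; B-score is computed from the integrated fluorescence ratio over baseline after carbachol; higher B-score means a larger calcium signal and so more RGS4 inhibition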
Target sequence (P49798 whole entry, looked up): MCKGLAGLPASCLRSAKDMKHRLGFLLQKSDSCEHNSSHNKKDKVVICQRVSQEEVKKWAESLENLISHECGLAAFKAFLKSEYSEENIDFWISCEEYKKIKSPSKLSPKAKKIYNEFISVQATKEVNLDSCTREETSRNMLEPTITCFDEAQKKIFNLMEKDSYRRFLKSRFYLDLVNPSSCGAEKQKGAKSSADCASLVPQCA
MrgX1 ag: agonists of human MrgX1 receptor, primary screen, HEK293 cells, Fluo-4 calcium flux; Mas-related G-protein coupled receptor member X1 (Homo sapiens), Q96LB2; B-score at 10 µM; 0.44% of 310,000 active; Fluo-4 calcium fluorescence, agonist mode; active compounds read high;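 active = calcium response B-score plate-corrected fluorescence ratio at least 3 library SD, with starting fluorescence B-score inside 5 SD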
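times = overnight plating, then 30 min 37 °C plus 30 min room-temperature dye loading | assay system = stable human MrgX1 HEK293 cell line | input = fifteen thousand cells per well | signal = kinetic calcium dye fluorescence, Fluo-4 NW | dosing = compound delivered in addition one of three | read-out = B-scored fluorescence response ratio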
RGS4 pot: RGS4 potentiators or activators, primary screen, cell-based, HEK293 M3R inducible RGS4, calcium flux. AID 463111, 2010. 0.92% of 310,000 active. B-score at 10 µM. carbachol calcium flux Fluo4; active compounds read low;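 active = B-score of the integrated calcium signal more than 4 SD below the library mean, with starting fluorescence not abnormally high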;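 also: negative B-score means reduced calcium response which marks RGS4 activation or potentiation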
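System – HEK293 FlpIn-TREx cells, stable M3R, doxycycline-inducible RGS4 · Reagent – ECmax carbachol challenge · Times – compound preincubation 20 min at room temperature before agonist · Technique – Fluo4 fluorescence kinetic imaging of calcium · Measure – B score of integrated Fluo4 ratio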
Of the large screens only hits and unclear results are named; the others gave an inactive call; ! = a repeat was not active. This is a sample that favours compounds with a hit; in the whole collection about 3.5% have one here.

COc1ccc(-n2cc([N+](=O)[O-])c(=O)c3ccc(Cl)cc32)cc1	none
COC(=O)c1ccc2c(c1)C(=O)/C(=C/c1ccc(O)cc1)O2	MrgX1 antag -5.3
CCOC(=O)c1sc2nc(C)nc(N3CCCCC3C)c2c1C (stereo not given)	RGS4 pot -7.3
Cc1ccc(NS(=O)(=O)c2ccc(Cl)c(C(=O)O)c2)cc1S(=O)(=O)N1CCOCC1	none
COc1ccc(Cl)cc1NC(=O)CN1CCC(NC(=O)C2CC2)CC1	none
CC(SCc1ccccc1)C(=O)Nc1ccccc1-c1ccccc1 (stereo not given)	MrgX1 allo act 11.6
COc1ccc(/C=N/n2cnn(Cc3ccccc3Cl)c2=S)cc1	none
CCc1nnc(NC(=O)C2CCCN2C(=O)Nc2ccccc2)s1 (stereo not given)	none
COc1ccccc1CCC(=O)Nc1ccc(S(=O)(=O)Nc2nccs2)cc1	none
CN(Cc1cc2ccccc2[nH]c1=O)C(=O)COc1ccccc1	none
Cc1cc(CNC(=O)Cn2nc(C)c([N+](=O)[O-])c2C)c2ccccc2n1	MrgX1 allo act 9.4
COc1ccc(NC(=O)c2nc(C)n(-c3ccc([N+](=O)[O-])cc3)n2)cc1	none
O=C(NCCCNC(=O)c1cc(Cl)ccc1Cl)c1cnccn1	none
Cc1cccc(N2CCN(C(=S)NCCc3ccccc3)CC2)c1C	none
N/C(=N\OC(=O)C1CC1)c1ccc([N+](=O)[O-])s1	none
Cc1cccc(-n2c(-c3csc(C(C)C)c3)n[nH]c2=S)c1	none
O=c1c(-c2ccc3c(c2)OCCO3)coc2cc(O)cc(O)c12	none
Cc1ccc2nc(N(CCCN(C)C)C(=O)c3cc(-c4cccs4)nc4ccccc34)sc2c1	RGS4 pot -7.8
CN(C)c1ccc(C=C2C(=O)OC(C)(C)OC2=O)cc1	none
COc1ccc(CC(=O)NC(C)c2nnc(SCC(=O)c3ccc(Br)cc3)n2C)cc1 (stereo not given)	MrgX1 antag -7.39
O=C1CSC(c2ccccc2)N1c1ccc([N+](=O)[O-])cc1 (stereo not given)	RGS4 pot -7
O=C(NC(=S)NNC(=O)c1cccs1)c1ccco1	MrgX1 ag 28
CN1CCN(CCC(=O)N2c3ccccc3Sc3ccc(C(F)(F)F)cc32)CC1	MrgX1 antag -8.21
CC(C)(C)NC(=O)[C@@H]1C[C@@H]2CCCC[C@@H]2CN1C[C@@H](O)[C@H](Cc1ccccc1)NC(=O)[C@H](CC(N)=O)NC(=O)c1ccc2ccccc2n1	MrgX1 antag -6!
COc1ccccc1C1=NOC(C)(c2nnc(-c3cccc(Cl)c3)o2)C1 (stereo not given)	none
O=C(CCS(=O)(=O)c1ccc(Br)s1)Nc1ccccc1Br	none
c1ccc(CN2CCN(CCOCCOc3ccc4c(c3)CCC4)CC2)cc1	MrgX1 antag -5.6
CC(=O)Oc1ccc(/C(C)=N/N2CCN(Cc3ccc(C)cc3)CC2)cc1	none
O=C(O)CC1c2ccccc2CCN1S(=O)(=O)c1cccs1 (stereo not given)	none
CCn1c(C)nc2cc(C(=O)NNC(=O)Nc3ccc(Cl)cc3)ccc21	none
Cn1cc(/C=C(\NC(=O)c2ccccc2)C(=O)NCCN2CCOCC2)c2ccccc21	none
Cc1ccc(S(=O)(=O)Nc2cccc(C(=O)NCC(c3ccccc3)N(C)C)c2)cc1F (stereo not given)	RGS4 pot -7.5
Cc1ccc(S(=O)(=O)N(C)c2ccc(OCC(=O)Nc3cccc(-n4cnnn4)c3C)cc2)cc1	none
CCOC(=O)C1=C(COC(=O)/C=C/c2ccccc2Cl)NC(=O)NC1C (stereo not given)	MrgX1 allo act 8.5
O=[N+]([O-])c1ccccc1S(=O)(=O)Nc1cccc(-c2ccc3nncn3n2)c1	MrgX1 ag 26.7
Cc1ccc(C(c2nnnn2Cc2cccs2)N2CCN(C(=O)c3ccco3)CC2)cc1 (stereo not given)	none
Oc1ccccc1/C=N/n1c(COc2ccccc2)n[nH]c1=S	MrgX1 allo act 6.61
Cc1ccc(-c2nc(=S)c3c(n2Cc2ccco2)CC(C)(C)OC3)cc1	MrgX1 antag -6
C=CCn1c(=O)/c(=C/c2ccc(O)cc2)s/c1=C(/C#N)c1nnc2n1CCCCC2	MrgX1 ag 36 (no result: RGS4 inh, RGS4 pot)
CC1CCC(C(C)C)C(OP(=O)(c2ccc(N(C)C)cc2)C(O)c2cccnc2)C1 (stereo not given)	MrgX1 antag -8.7
Cc1ccc(/C=N/NC(=O)c2cccc(S(=O)(=O)Nc3ccccc3Cl)c2)s1	MrgX1 allo act 11
O=S(=O)(Nc1nc2ccccc2[nH]1)c1ccc2ccccc2c1	RGS4 pot -9.6
Cc1sccc1C1C(C#N)=C(N)SC(N)=C1C#N	none
COC(=O)c1sc(NC(=O)CSc2nc3cccnc3n2C)nc1C	none
CC(C)C(O)(C#CCN1CCCCC1)c1ccccc1 (stereo not given)	RGS4 pot -7.2
Cc1ccc(-c2nc(CN(C)Cc3cccc4cnccc34)c(C)o2)s1	MrgX1 ag 28
COc1ccc(N2CCN(C(=O)Cn3nnc(-c4ccc(OC)c(OC)c4)n3)CC2)cc1	none
Cc1nc(N/N=C/c2ccc(O)cc2)c2cnn(-c3ccccc3)c2n1	MrgX1 antag -7.51
O=C(CCNc1ccc(F)c(Cl)c1)c1ccco1	none
Cc1ccc(NC(=O)CCc2ccc(C)o2)cc1	none
CCN1CCCC1CNC(=O)c1ccc(Sc2ccccc2Cl)c([N+](=O)[O-])c1 (stereo not given)	RGS4 pot -7.1
CCCCCC(=O)O/N=C(\C)c1ccn(S(=O)(=O)c2ccccc2)c1	none
COc1cc(/C=C2/C(=O)NN(c3ccc(Cl)cc3)C2=O)cc(Br)c1O	MrgX1 ag 33
CCOC(=O)c1sc(=S)n(-c2ccccc2Cl)c1C	RGS4 pot -9.3
Cc1ccc(-c2nn(-c3ccccc3)cc2C=C2C(=O)CC(C)(C)CC2=O)cc1	RGS4 inh 11
COc1ccc(C2CC2/C(C)=N/OC(=O)C2CC2)cc1 (stereo not given)	none
N#CCOC(=O)C1CCN(S(=O)(=O)c2ccc3c(c2)OCCO3)CC1	none
COc1ccc(-c2cnnc(N/N=C/c3ccc(C)o3)n2)cc1	MrgX1 antag -5.2
Cc1ccccc1CN1C(=O)C(C)S/C1=N/N=C/c1ccco1 (stereo not given)	MrgX1 allo act 13
C/C(=N\Nc1nc2ccccc2[nH]1)c1ccc(N2CCOCC2)cc1	none
CCOc1ccc(NC(=O)N2CCCC2C(=O)NCc2ccco2)cc1 (stereo not given)	none

Screens (PubChem BioAssay)
